In ChEMBL document CHEMBL4513216, “Probing the Open Global Health Chemical Diversity Library for Multistage-Active Starting Points for Next-Generation Antimalarials” (ACS Infect Dis, 2020):

Assay: Toxicity liver stage against HepG2, at 10uM
Format: cell-based
Parameters: test concentration 10 uM, cell line HepG2-A16-CD81EGFP
Settings: human, HepG2-A16-CD81EGFP cells; read-out: INHIBITION
In short: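 Uninfected HepG2-A16-CD81EGFP cells, 3 × 10^3 per well, 1536-well, plated on prespotted compound at 10 μM final, parasite-free screening media added to match infected plates; puromycin 10 μM positive, DMSO 0.5% negative; run in parallel with 48 h PbLuc assay at 37 °C, 5% CO2; viability by CellTiter-Glo luminescence, normalized to controls.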

First: Cc1ccc(CNC(=O)c2nc3c(o2)CN(C(=O)c2cccnc2)C3)o1
Second: CN1C(=O)CO[C@H](c2ccc(NC(=O)c3cccnc3)cc2)[C@H]1CO
The cytotoxicity at 10 µM of the first is lower: 0.109% for the first, 6.15% for the second.

Going from CN1CC[C@]2(CN(C(=O)c3ccc[nH]3)C[C@H]2c2ccccc2)C1=O to OC[C@@H]1[C@H]2CN(c3ccccn3)CCN2C[C@H]1c1ccccc1, the cytotoxicity at 10 µM falls from 11.6% to -8.43%.

First: CCCC(=O)NCCc1nc(N(C)C)ncc1-c1ccncc1
Second: CN(C)c1ccc(CNC(=O)NCCc2ccccn2)cn1
The cytotoxicity at 10 µM of the first is higher: 2.92% for the first, -4.66% for the second.

First: CCOCCCNC(=O)CN(c1cc(C)cc(C)c1)S(C)(=O)=O
Second: Cc1cccc(OCCNC(=O)CN2CCc3cncnc3C2)c1
The cytotoxicity at 10 µM of the first is higher: 4.48% for the first, -6.65% for the second.

Compared with Cc1ccc(-c2nc(CN(C)C3CCS(=O)(=O)C3)cs2)o1 (centres undefined), Cc1nc(CN2CCOC(CN(C)c3cccnn3)C2)cs1 (centres undefined) is higher in cytotoxicity at 10 µM: -8.05% for the first, 0.938% for the second.

First: CC(=O)NC1CCN(C(=O)Nc2cccc(SC(F)F)c2)CC1
Second: COCC(=O)N1CCC(Oc2cccc(C)c2)CC1
The cytotoxicity at 10 µM of the first is higher: -0.598% for the first, -4.25% for the second.

Compared with Cc1cncc(C2CCCN(C(=O)c3c[nH]c(=O)[nH]c3=O)C2)n1 (centres undefined), Cc1nc(C2CCCN(C(=O)c3cc(Cl)c[nH]3)C2)sc1C (centres undefined) is lower in cytotoxicity at 10 µM: 1.92% for the first, -21.5% for the second.

First: Cc1nccn1CC1CCCN1CCCc1nc(-c2cccs2)no1 (centres undefined)
Second: CCn1ccnc1CN1CCN(CC(O)c2cccc(F)c2)CC1 (centres undefined)
The cytotoxicity at 10 µM of the first is lower: -1.84% for the first, 0.272% for the second.

First: CN(Cc1cccs1)C1CCC[C@@H]2CN(C(=O)c3cccn3C)C[C@H]12 (some centres undefined)
Second: Cn1cccc1C(=O)NC1CCN(c2ccc(OC(F)(F)F)cc2)CC1
The cytotoxicity at 10 µM of the first is higher: 22.6% for the first, 4.87% for the second.

Going from Cc1ccc(S(=O)(=O)Nc2cccnc2O)cc1C to Cc1ccc(S(=O)(=O)Nc2ccc(-n3ccnc3C)nc2)cc1N(C)C, the cytotoxicity at 10 µM falls from 3.33% to -3.78%.

First: O=C(O)CCC(=O)Nc1nn(Cc2ccccc2Cl)cc1Cl
Second: O=C(c1nnn(-c2ccc(Cl)cc2)n1)N(CCO)Cc1ccccc1
The cytotoxicity at 10 µM of the first is higher: 7% for the first, -1.9% for the second.

First: Cc1nnc(CN(Cc2ccco2)Cc2cccc3c2OCO3)n1C
Second: Cc1nc2ccccc2n1Cc1cc(C(=O)NC2CCOC2)no1 (centres undefined)
The cytotoxicity at 10 µM of the first is lower: -0.535% for the first, 4.45% for the second.

Compared with FC(F)(F)Oc1cccc(CNCc2ccc(-n3cncn3)nc2)c1, COCCn1cncc1Cn1cccc(C(F)(F)F)c1=O is lower in cytotoxicity at 10 µM: 20.3% for the first, -19.2% for the second.

Compared with Cc1cc(C(=O)N2CCn3nc(C(=O)NC4CC4)cc3C2)nc(C)n1, CCc1nnc2n1CCN(C(=O)c1ccc3nc(C)c(C)nc3c1)C2 is lower in cytotoxicity at 10 µM: 1.15% for the first, -10.9% for the second.

Compared with Fc1cccc(Cl)c1CN1CCC(c2n[nH]c3ncccc23)CC1, CCOc1ccnc(N2CCN(Cc3ncccc3C)CC2)n1 is higher in cytotoxicity at 10 µM: -13.7% for the first, -7.32% for the second.

Going from C/C=C(\C)CN1C[C@@H](NC(=O)c2ccc(O)c(Cl)c2)C[C@H]1C(=O)NCC to Cc1ncsc1C(=O)N1CCC(c2ccc3c(NC(C)C)n[nH]c3n2)C1 (centres undefined), the cytotoxicity at 10 µM falls from 9.23% to 4.42%.

First: O=C(NCC1CCCO1)c1nc2c(s1)CCCN2CC1CC1 (centres undefined)
Second: O=C(NCC1CCCO1)c1nc2c(s1)CCCN2C(=O)C1CC1 (centres undefined)
The cytotoxicity at 10 µM of the first is lower: -0.843% for the first, -0.464% for the second.

Going from CC(=O)N1CCN(c2cc(-c3ccccc3)nc3c(C)c(C)nn23)CC1 to CC(=O)N1CCN(c2ccccc2CNc2cncc(C)c2)CC1, the cytotoxicity at 10 µM rises from -13.1% to 2.22%.

Going from O=S(=O)(c1ccccc1)N1CCC2(CCCN2CC2CCCC2)C1 (centres undefined) to Cc1cc(N2CCC(CO)(CC3CCCCO3)CC2)c2ccccc2n1 (centres undefined), the cytotoxicity at 10 µM rises from 4.4% to 4.46%.

Going from CC1(C2CCN(CC(N)=O)CC2)CN(Cc2ccccc2)C(=O)O1 (centres undefined) to CC1CCN(c2nc3cn(-c4ccccc4)c(=O)c-3c[nH]2)CC1, the cytotoxicity at 10 µM rises from -23.4% to -12.6%.

Compared with COc1cccc(NC(=O)c2nc3ccccc3n(C)c2=O)c1, CN(C)CCn1ccc2ccc(NC(=O)c3ccncc3F)cc21 is lower in cytotoxicity at 10 µM: 4.47% for the first, -1.53% for the second.

First: CCCNS(=O)(=O)Cc1ccc(Br)cc1
Second: Cc1ccc(CNC(=O)CCN2CCOC(C(F)(F)F)C2)cc1 (centres undefined)
The cytotoxicity at 10 µM of the first is lower: -4.81% for the first, 3.71% for the second.

Compared with O=C(NCCCN1CCOCC1)c1ccn(COc2ccc(F)cc2)n1, O=C1CCCN1C1CCN(S(=O)(=O)CCOc2ccc(F)cc2)CC1 is lower in cytotoxicity at 10 µM: 7.16% for the first, 5.94% for the second.

Going from COC(=O)c1ccc2c(-c3ccnc(N[C@@H](C)CO)n3)c[nH]c2c1 to Cc1nn(C)cc1-c1cc(C(=O)NCC(C)(C)c2ccc(F)cc2)n[nH]1, the cytotoxicity at 10 µM rises from -5.94% to -1.29%.

Going from OCCOCc1n[nH]c2c1CN(Cc1ccco1)C2 to c1coc(CN2Cc3ccnn3CC(COCC3CC3)C2)c1 (centres undefined), the cytotoxicity at 10 µM falls from 6.71% to -153%.

First: COCC(=O)NC(c1ccccc1)c1ccc2c(c1)CCCO2 (centres undefined)
Second: O=C(O)c1ccccc1-n1cnc(CN2CCc3ccccc32)c1
The cytotoxicity at 10 µM of the first is lower: -1.83% for the first, 11.7% for the second.

First: O=C([C@H]1CCCO1)N1CCC2(CC1)Cc1ccccc1CNC2=O
Second: O=C(CCc1ccccn1)N1CCCC(N2CCNC2=O)C1 (centres undefined)
The cytotoxicity at 10 µM of the first is lower: -101% for the first, 6.99% for the second.

First: NC(=O)c1cccc(CCNCc2cccs2)c1
Second: O=C(NCCc1ccc(F)cc1)NCC(O)c1cccc(F)c1 (centres undefined)
The cytotoxicity at 10 µM of the first is higher: 1.68% for the first, -1.14% for the second.

Going from Cc1cc(CN2CCN(C(=O)NCc3nc(C)cs3)CC2)on1 to CCc1cnc(C)nc1N1CCN(Cc2ccc(-c3cc[nH]n3)o2)CC1, the cytotoxicity at 10 µM rises from -5.01% to -0.898%.

First: CCc1cnc(COc2ccc(OC3CCCCNC3=O)cc2)o1 (centres undefined)
Second: COc1ccc(CN2CC[C@@H]3[C@H]2CCC(=O)N3c2cnn(C)c2)cc1
The cytotoxicity at 10 µM of the first is lower: 0.318% for the first, 17.4% for the second.

Compared with COc1ccc2c(c1)nc1n2[C@@H](CNCc2cnn(C)c2)COC1, CCc1sc(-c2nnc(CNCCn3cc(C)cn3)o2)cc1C is lower in cytotoxicity at 10 µM: -6.8% for the first, -8.75% for the second.

Compared with O=C(N1CCCC1)N1CCO[C@H]2[C@@H](OCc3cccnc3)CC[C@@H]21, CN1CCN([C@@H]2CN(C(=O)Cc3ccsc3)[C@@H]3CCCO[C@H]23)CC1 is higher in cytotoxicity at 10 µM: -1.6% for the first, 2.87% for the second.

First: O=c1[nH]c2nc(N3CCSCC3)ncc2c(=O)n1-c1cccc(F)c1
Second: O=C(c1cnc(O)cn1)N1CCCC1c1nc2cc(F)ccc2[nH]1 (centres undefined)
The cytotoxicity at 10 µM of the first is lower: -1.82% for the first, 7.72% for the second.

Going from CCN1CCC(NC(=O)CN2CCCC2Cn2nc(C)nc2C)CC1 (centres undefined) to Cc1nccc(N2CCN(C3CCOCC3)CC(C(=O)N(C)C)C2)n1 (centres undefined), the cytotoxicity at 10 µM rises from -12.7% to 2.12%.

Compared with CN1C[C@@H](F)[C@@H](OCc2nc3ccc(C#N)cc3[nH]2)C1, Cc1ccc(C)c(OC2CCN(C(=O)c3ccc(C)[nH]c3=O)CC2)c1 is higher in cytotoxicity at 10 µM: 0.434% for the first, 2.87% for the second.

First: O=C(Cn1cnc2ccsc2c1=O)NCCCc1nnc2ccccn12
Second: O=C(CCn1ccc2cc(Br)ccc21)/N=c1\[nH]nc(C2CCCO2)s1 (centres undefined)
The cytotoxicity at 10 µM of the first is higher: 1.43% for the first, -2.31% for the second.

Compared with Cc1noc([C@]23COC[C@H]2CN(C(=O)N2CCCC2)C3)n1, N#CC1(C(=O)N2CCC(Nc3cccnn3)CC2)CCCCC1 is higher in cytotoxicity at 10 µM: -103% for the first, 2.87% for the second.

Compared with CC(C(=O)Nc1ncccn1)N1CCc2[nH]nc(C(F)(F)F)c2C1 (centres undefined), CC(C)Cn1cncc1-c1nc2c([nH]1)CCCNC2=O is higher in cytotoxicity at 10 µM: -0.583% for the first, 15% for the second.

First: O=C(c1cccnc1)N1CCCC(c2ncncc2-c2ccncc2)C1 (centres undefined)
Second: CN(C)CCN1CCN(C)C2(CCN(c3nccs3)CC2)C1=O
The cytotoxicity at 10 µM of the first is lower: -23.4% for the first, -1.92% for the second.

For CN(C)CCNCCC(Cc1ccccc1)C1CCOC(C)(C)C1 (centres undefined), the cytotoxicity at 10 µM was 1.51%.
